Results from ChEMBL document CHEMBL6134793, “Synthesis and structure-activity study of the antimicrobial lipopeptide brevibacillin” (RSC Med Chem, 2024).
Converted amounts (≈) assume the structure as drawn. The source made the active and inactive calls. The calls are words filed in the database; no cut-off is given here.

Assays:
[1] = Hemolytic activity in human erythrocytes at 128 ug/ml measured after 1 hr by absorbance based assay relative to control; format: toxicity, cell-based, Erythrocyte; conditions: at 128 µg/mL, read-out: Activity
In short: (§1)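 Washed human donor erythrocytes at 1% hematocrit in PBS pH 7.4 exposed to twofold peptide dilutions (final 2–256 μg mL−1, up to 1% DMSO) for 1 h at 37 °C. After centrifugation, supernatant A405 read. % hemolysis relative to PBS (0%) and 1% Triton X-100 (100%). Triplicate; mean ± SEM.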

Escherichia coli = assay: Antimicrobial activity against Escherichia coli ATCC 25922 assessed as growth inhibition by microdilution assay; format: functional
In short: (§2)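 Twofold serial microdilution of peptide (stocks 2 mg mL−1, diluted to 512 μg mL−1 in water with 10% DMSO) in strain medium, about 1 × 10^4 cfu per well. Media: TSB 20 h 37 °C (S. aureus, L. monocytogenes, B. subtilis, E. faecalis); LB 20 h 37 °C (P. aeruginosa, S. enterica, E. coli); Brucella 48 h 37 °C (C. coli). A595 read; MIC = lowest concentration with no visible growth; triplicate.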

Staphylococcus aureus [2] = assay: Antimicrobial activity against Staphylococcus aureus ATCC 6538 assessed as growth inhibition by microdilution assay; format: functional; in short: as §2
Pseudomonas aeruginosa [3] = assay: Antimicrobial activity against Pseudomonas aeruginosa ATCC […] assessed as growth inhibition by microdilution assay; format: functional; in short: as §2
Staphylococcus aureus [4] = assay: Antimicrobial activity against Staphylococcus aureus ATCC 6538 assessed as growth inhibition at 128 ug/ml by radial diffusion assay; format: functional, organism-based; conditions: dose 128.0 µg/ml
In short: (§3)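 Agar well diffusion. Overnight cultures inoculated at 1% into 0.75% soft agar (TSB for S. aureus, LB for P. aeruginosa). Each well received 80 μL of peptide at 128 μg mL−1 in water with 10% DMSO; 10% DMSO served as negative control. Inhibition zone diameter scored after strain-specific incubation.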

Campylobacter coli [5] = assay: Antimicrobial activity against Campylobacter coli ATCC 33559 assessed as growth inhibition by microdilution assay; format: functional; in short: as §2
Bacillus subtilis = assay: Antimicrobial activity against Bacillus subtilis ATCC 23957 assessed as growth inhibition by microdilution assay; format: functional; in short: as §2
Pseudomonas aeruginosa [6] = assay: Antimicrobial activity against Pseudomonas aeruginosa ATCC […] assessed as growth inhibition at 128 ug/ml by radial diffusion assay; format: functional, organism-based; conditions: dose 128.0 µg/ml; in short: as §3
Listeria monocytogenes = assay: Antimicrobial activity against Listeria monocytogenes ATCC 19111 assessed as growth inhibition by microdilution assay; format: functional; in short: as §2
[7] = Hemolytic activity in human erythrocytes at 256 ug/ml measured after 1 hr by absorbance based assay relative to control; format: toxicity, cell-based, Erythrocyte; conditions: at 256 µg/mL, read-out: Activity; in short: as §1
[8] = Antimicrobial activity against Salmonella enterica serovar Newport ATCC 6962 assessed as growth inhibition by microdilution assay; format: functional, Salmonella enterica subsp. enterica serovar Newport; in short: as §2
Clostridium perfringens = assay: Antimicrobial activity against Clostridium perfringens ATCC 3628 assessed as growth inhibition by microdilution assay; format: functional
In short: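 Broth microdilution: twofold serial peptide dilutions in reinforced clostridial medium (RCM), seeded with about 1 × 10^4 cfu per well, incubated 20 h at 37 °C. Working solution 512 μg mL−1 made from a 2 mg mL−1 stock in water with 10% DMSO. Growth read as absorbance at 595 nm. MIC taken as the lowest concentration giving complete inhibition of visible growth; run in triplicate.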

[9] = Cytotoxicity against human Caco-2 cells assessed as inhibition of cell viability incubated for 48 hrs by Cell Titer GLO assay; format: toxicity, cell-based
In short: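 Caco-2 cells in DMEM with 10% FCS, seeded 25 000 per well, adhered overnight, then given peptide at 2–256 μg mL−1 in complete medium for 48 h at 37 °C, 5% CO2. Controls: cisplatin 125 μM; 0.1% DMSO medium. Viability by ATP luminescence (CellTiter-Glo) versus untreated cells; IC50 from dose–response; mean ± SEM of at least three independent experiments.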

Enterococcus faecalis = assay: Antimicrobial activity against Enterococcus faecalis ATCC 29212 assessed as growth inhibition by microdilution assay; format: functional; in short: as §2
Staphylococcus aureus [10] = assay: Bactericidal activity against Staphylococcus aureus ATCC 6538 measured after 48 hrs by microdilution assay; format: functional, organism-based
In short: (§4)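 MIC wells showing complete inhibition were sampled, 10 μL spread on agar and incubated 48 h under strain conditions; MBC = lowest concentration giving no growth on agar. MIC by broth microdilution (TSB 20 h 37 °C for S. aureus; Brucella 48 h 37 °C for C. coli). Triplicate.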

Campylobacter coli [11] = assay: Bacteriostatic activity against Campylobacter coli ATCC 33559 measured after 48 hrs by microdilution assay; format: functional, organism-based; in short: as §4
Campylobacter coli [12] = assay: Bacteriostatic activity against Campylobacter coli ATCC 33559 assessed as MBC/MIC ratio by microdilution assay; format: functional; in short: as §4
Staphylococcus aureus [13] = assay: Antimicrobial activity against Staphylococcus aureus ATCC 6538 assessed as diameter of growth inhibition at 128 ug/ml by radial diffusion assay; format: functional; conditions: dose 128 µg/ml; in short: as §3
[14] = Hemolytic activity in human erythrocytes assessed as fold decrease at 256 ug/ml measured after 1 hr by absorbance based assay relative to brevibacillin; format: toxicity, cell-based; conditions: erythrocyte, dose 256 µg/ml; in short: as §1
Pseudomonas aeruginosa [15] = assay: Antimicrobial activity against Pseudomonas aeruginosa ATCC […] assessed as diameter of growth inhibition at 128 ug/ml by radial diffusion assay; format: functional; conditions: dose 128 µg/ml; in short: as §3
Staphylococcus aureus [16] = assay: Bacteriostatic activity against Staphylococcus aureus ATCC 6538 assessed as MBC/MIC ratio by microdilution assay; format: functional; in short: as §4

| SMILES | hemolysis at 1 h, 128 ug/ml [1] | MIC (Escherichia coli) | MIC (Staphylococcus aureus [2]) | MIC (Pseudomonas aeruginosa [3]) | growth inhibition (qualitative call) (Staphylococcus aureus [4]) | MIC (Campylobacter coli [5]) | MIC (Bacillus subtilis) | growth inhibition (qualitative call) (Pseudomonas aeruginosa [6]) | MIC (Listeria monocytogenes) | hemolysis at 1 h, 256 ug/ml [7] | MIC [8] | MIC (Clostridium perfringens) | IC50 at 48 h [9] | MIC (Enterococcus faecalis) | also measured |
| --- | --- | --- | --- | --- | --- | --- | --- | --- | --- | --- | --- | --- | --- | --- | --- |
| C/C=C(/NC(=O)[C@@H](O)[C@@H](C)CC)C(=O)N[C@@H](CC(C)C)C(=O)N[C@H](CCCN)C(=O)N[C@H](C(=O)N[C@H](C(=O)N[C@H](C(=O)N[C@H](CCCCN)C(=O)N[C@H](C(=O)N[C@H](C(=O)N[C@@H](CCCCN)C(=O)N[C@H](Cc1ccc(O)cc1)C(=O)N[C@@H](CC(C)C)C(=O)N[C@H](C(N)=O)C(C)C)C(C)C)C(C)C)C(C)C)[C@@H](C)CC)[C@@H](C)CC | 11.8% | > 128 µg/mL | 8 µg/mL | 4 µg/mL | Not active; Exhibited Small Decrease In Activity | > 128 µg/mL | 4 µg/mL | Not active; Exhibited Small Decrease In Activity | 2 µg/mL | 30.1% | > 128 µg/mL | 16 µg/mL | 16.6 µg/mL (≈ 10.4 µM) | 16 µg/mL | – |
| CC[C@@H](NC(=O)[C@@H](O)[C@@H](C)CC)C(=O)N[C@@H](CC(C)C)C(=O)N[C@H](CCCN)C(=O)N[C@H](C(=O)N[C@H](C(=O)N[C@H](C(=O)N[C@H](CCCCN)C(=O)N[C@H](C(=O)N[C@H](C(=O)N[C@@H](CCCCN)C(=O)N[C@H](Cc1ccc(O)cc1)C(=O)N[C@@H](CC(C)C)C(=O)N[C@H](CO)C(C)C)C(C)C)C(C)C)C(C)C)C(C)C)C(C)C | 1.2% | 64 µg/mL | 2 µg/mL | 2 µg/mL | Not active; Exhibited Small Decrease In Activity | 16 µg/mL | 4 µg/mL | Not active; Exhibited Small Decrease In Activity | 4 µg/mL | 4.2% | > 128 µg/mL | 8 µg/mL | 32.4 µg/mL (≈ 20.8 µM) | > 128 µg/mL | – |
| CC[C@H](NC(=O)[C@@H](NC(C)=O)[C@@H](C)CC)C(=O)N[C@@H](CC(C)C)C(=O)N[C@H](CCCN)C(=O)N[C@H](C(=O)N[C@H](C(=O)N[C@H](C(=O)N[C@H](CCCCN)C(=O)N[C@H](C(=O)N[C@H](C(=O)N[C@@H](CCCCN)C(=O)N[C@H](Cc1ccc(O)cc1)C(=O)N[C@@H](CC(C)C)C(=O)N[C@H](C(N)=O)C(C)C)C(C)C)C(C)C)C(C)C)[C@@H](C)CC)[C@@H](C)CC | 23.3% | > 128 µg/mL | > 128 µg/mL | > 128 µg/mL | inactive | > 128 µg/mL | > 128 µg/mL | inactive | > 128 µg/mL | 38.2% | > 128 µg/mL | > 128 µg/mL | 14.9 µg/mL (≈ 9.08 µM) | > 128 µg/mL | – |
| C/C=C(/NC(=O)[C@@H](O)[C@@H](C)CC)C(=O)N[C@@H](CC(C)C)C(=O)N[C@H](CCCN)C(=O)N[C@H](C(=O)N[C@H](C(=O)N[C@H](C(=O)N[C@H](CCCCN)C(=O)N[C@H](C(=O)N[C@H](C(=O)N[C@@H](CCCCN)C(=O)N[C@H](Cc1ccc(O)cc1)C(=O)N[C@@H](CC(C)C)C(=O)N[C@H](CO)C(C)C)C(C)C)C(C)C)C(C)C)[C@@H](C)CC)[C@@H](C)CC | 9.6% | 32 µg/mL | 2 µg/mL | 1 µg/mL | Active | 8 µg/mL | 1 µg/mL | Active | 2 µg/mL | 25.2% | 64 µg/mL | 4 µg/mL | 10.9 µg/mL (≈ 6.88 µM) | 4 µg/mL | Activity (Staphylococcus aureus [10]): Active; Activity (Campylobacter coli [11]): Active |
| CC[C@H](NC(=O)[C@@H](O)[C@@H](C)CC)C(=O)N[C@@H](CC(C)C)C(=O)N[C@H](CCCN)C(=O)N[C@H](C(=O)N[C@H](C(=O)N[C@H](C(=O)N[C@H](CCCCN)C(=O)N[C@H](C(=O)N[C@H](C(=O)N[C@@H](CCCCN)C(=O)N[C@H](Cc1ccc(O)cc1)C(=O)N[C@@H](CC(C)C)C(=O)N[C@H](CO)C(C)C)C(C)C)C(C)C)C(C)C)[C@@H](C)CC)[C@@H](C)CC | 15.5% | > 128 µg/mL | 1 µg/mL | 1 µg/mL | Not active; Exhibited Small Decrease In Activity | 4 µg/mL | 1 µg/mL | Not active; Exhibited Small Decrease In Activity | 0.5 µg/mL | 58.7% | > 128 µg/mL | 2 µg/mL | 10 µg/mL (≈ 6.3 µM) | 2 µg/mL | Ratio (Campylobacter coli [12]): 8 |
| C/C=C(/NC(=O)[C@@H](O)[C@@H](C)CC)C(=O)N[C@@H](CC(C)C)C(=O)N[C@H](CCCN)C(=O)N[C@H](C(=O)N[C@H](C(=O)N[C@H](C(=O)N[C@H](CCCCN)C(=O)N[C@H](C(=O)N[C@H](C(=O)N[C@@H](CCCCN)C(=O)N[C@H](Cc1ccc(O)cc1)C(=O)N[C@@H](CC(C)C)C(=O)N[C@H](CO)C(C)C)C(C)C)C(C)C)C(C)C)C(C)C)C(C)C | 0.65% | 64 µg/mL | 4 µg/mL | 4 µg/mL | – | 32 µg/mL | 8 µg/mL | – | 4 µg/mL | – | > 128 µg/mL | 16 µg/mL | 87.5 µg/mL (≈ 56.2 µM) | 32 µg/mL | Activity (Staphylococcus aureus [13]): 11 mm; fold change (FC) [14]: 25; Activity (Pseudomonas aeruginosa [15]): 12 mm; Ratio (Staphylococcus aureus [16]): 8 |
